# Laboratory results: paper PMC3983340 (Journal of Medicinal Chemistry, 2014)
# Key:
# [1] = target: T1, C. glabrata DHFR (CgDHFR) (Candida glabrata, UniProt Q6FPH0); test: DHFR enzyme inhibition; format: biochemical
# T1 sequence (Q6FPH0 1-217): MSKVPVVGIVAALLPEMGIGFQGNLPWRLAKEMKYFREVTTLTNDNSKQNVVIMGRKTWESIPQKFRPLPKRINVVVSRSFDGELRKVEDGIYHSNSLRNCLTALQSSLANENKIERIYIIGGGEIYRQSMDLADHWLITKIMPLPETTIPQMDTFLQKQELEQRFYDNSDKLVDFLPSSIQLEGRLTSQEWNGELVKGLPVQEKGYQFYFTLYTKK
# [2] = test system: C. albicans (strain SC5314); test: Antifungal activity; format: cell-based
# Procedure, shortened: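 SC5314 from −80 °C glycerol stock streaked on YM agar (37 °C, 48 h); colonies cultured in glucose–salt–biotin medium, pH 7.1, at 25 °C for 18 h (also printed as 30 °C, 24–36 h). Diluted to 1 × 10^5–1 × 10^6 cells/mL in GSB over test compound in DMSO (1 μL per 100 μL). Alamar Blue added after 24 h; MIC from absorbance-maximum shift 570→600 nm. Amphotericin B, itraconazole controls.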
IC50 [1],MIC C. albicans in the presence of 0.01% Triton X-100 [2],Compound
0.089 µM,,CCc1nc(N)nc(N)c1C#CC(C)c1cc(OC)cc(-c2ccncc2)c1 (stereo not drawn) [Compound 1]
,do inhibit the growth of C. albicans,COc1ccc(-c2ccccc2)cc1C(C)C#Cc1c(C)nc(N)nc1N (stereo not drawn) [Compound 2]
,not significantly changed,"CCc1nc(N)nc(N)c1C#CC(C)c1ccc(-c2ccc(C)cc2)nc1 (stereo not drawn) [Compound 47, 6-Ethyl-5-[3-(6-p-tolyl-pyridin-3-yl)-but-1-ynyl]-pyrimidine-2,4-diamine]"
